Screening results deposited in PubChem by Johns Hopkins Ion Channel Center.
In the library only some 4.1% were active in any assay of this set; here they are far more common.
RGS4 block: inhibitors of human RGS4; P49798; HEK293 M3R/RGS4 inducible, Fluo-4 calcium flux; active compounds read high; triggered by carbachol at its EC20; B-score at 10 µM; hit rate 0.45% among 310,000; AID 463165;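 active means B-score, a plate-corrected calcium signal, over three deviations above library mean, with baseline fluorescence within five deviations of library mean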;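 further: RGS4 expression induced by doxycycline in cells with stable M3 receptor; B-score is computed from the integrated fluorescence ratio over baseline after carbachol; higher B-score means a larger calcium signal and so more RGS4 inhibition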
MrgX1 antag: antagonists of human MrgX1 receptor. Q96LB2. MRGX1-HEK293 calcium flux, Fluo-4, BAM8-22 antagonism; active compounds read low. B-score at 10 µM. hit rate 1.3% among 310,000. AID 588676;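 active means calcium-response B-score plate-corrected more than 3 library SD below zero, starting fluorescence within 5 deviations, no agonist response on first addition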;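 further: peak minus trough fluorescence over baseline after final BAM8-22 challenge near maximal dose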
Target sequence (Q96LB2 whole entry, looked up): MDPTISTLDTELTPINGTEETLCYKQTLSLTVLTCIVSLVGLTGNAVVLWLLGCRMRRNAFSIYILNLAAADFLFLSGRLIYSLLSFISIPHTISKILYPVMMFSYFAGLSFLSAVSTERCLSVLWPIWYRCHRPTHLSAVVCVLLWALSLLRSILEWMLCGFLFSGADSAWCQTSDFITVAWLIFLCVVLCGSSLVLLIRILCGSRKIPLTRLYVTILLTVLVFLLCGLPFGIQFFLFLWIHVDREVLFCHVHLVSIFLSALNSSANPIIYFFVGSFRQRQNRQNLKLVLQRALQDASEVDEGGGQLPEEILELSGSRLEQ
MrgX1 ag: agonists of human MrgX1 receptor; AID 588627; Q96LB2; MrgX1-HEK293 cells, Fluo-4 calcium fluorescence, agonist mode; active compounds read high; B-score at 10 µM; hit rate 0.44% among 310,000;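 active means calcium response B-score plate-corrected fluorescence ratio at least 3 library SD, with starting fluorescence B-score inside 5 SD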
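Assay system: MrgX1-expressing HEK293 cells / Amount: fifteen thousand cells per well / Doses: test compound in the initial addition of three / Timing: cells plated overnight, dye loaded 0.5 h 37 °C, 0.5 h room temperature / Technique: kinetic calcium dye fluorescence, Fluo-4 NW / Control set: positive and negative controls per plate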
MrgX1 PAM: human MrgX1 positive allosteric modulation, primary screen; Q96LB2; hit rate 0.63% among 310,000; MrgX1-HEK293, Fluo-4 calcium flux, FDSS; active compounds read high; B-score at 10 µM; AID 588675;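 active means plate-corrected calcium response at least 3 library SD above typical, normal starting fluorescence, not activating the receptor alone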;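 further: compound read alongside a low EC10 to EC30 dose of BAM8-22 agonist; peak minus trough fluorescence over baseline measured at the second addition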
Kir21 inh: Kir2.1 (mouse) channel inhibition | P35561 | HEK293-Kir2.1, FluxOR thallium flux fluorescence; active compounds read low | B-score at 10 µM | hit rate 0.85% among 310,000;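 active means fluorescence ratio B-score at or below minus 3 SD of library scores, with starting-brightness B-score within 2 SD, cut at about -4.2 in these data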;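 further: channel flux triggered by added potassium and thallium sulfate stimulus; B-score of peak minus minimum fluorescence over baseline after thallium stimulus; more negative B-score means stronger Kir2.1 block with less thallium influx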
RGS4 pot: RGS4 potentiation or activation | B-score at 10 µM | AID 463111 | hit rate 0.92% among 310,000 | HEK293 M3R/inducible RGS4, carbachol calcium flux Fluo4; active compounds read low;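 active means B-score of the integrated calcium signal more than 4 SD below the library mean, with starting fluorescence not abnormally high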;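 further: negative B-score means reduced calcium response which marks RGS4 activation or potentiation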
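Material: M3R-expressing HEK293 line, RGS4 induced by doxycycline | Schedule: Overnight RGS4 induction, 30 min dye load 37 °C, 20 min compound RT | Measured by: Fluo4 fluorescence kinetic imaging of calcium | Read-out: Integrated calcium ratio converted to B score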
RGS4 act valid: RGS4 activation, validation assay; HEK293 M3R/RGS4 inducible, carbachol calcium flux Fluo4; hit rate 89% among 1,100; shares compounds with RGS4 pot; inhibition, % at 10 µM;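 active means inhibition above 3 SD of the buffer control wells, cut at about 41% in these data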;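 further: signal is the integrated peak-minus-minimum Fluo4 fluorescence over baseline ratio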
M3R Ca counter: RGS4 activator counter-screen hit in non-induced cells | shares compounds with RGS4 pot | HEK293 M3R non-induced RGS4, Fluo4 calcium flux; after carbachol challenge at its EC90 | inhibition, % at 10 µM | hit rate 82% among 1,100;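 active means inhibition exceeding 3 SD of buffer-only control wells, cut at about 26% in these data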;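 further: percent drop in integrated peak-minus-baseline over baseline Fluo4 ratio after carbachol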
The depositor's hits bear a star; i = inactive; . = no result shown.

SMILES	RGS4 block	MrgX1 antag	MrgX1 ag	MrgX1 PAM	Kir21 inh	RGS4 pot	RGS4 act valid	M3R Ca counter
Cn1c(CCNC(=O)OC(C)(C)C)n[nH]c1=S	i	i	i	i	-1.4	i	.	.
Cc1cc(Br)ccc1OCCCCN1CCC(C)CC1	i	i	i	i	-8.7	-8.5*	89*	64*
COc1ccccc1NC(=O)/C(=C\c1cccs1)NC(=O)c1ccco1	i	i	i	i	-0.96	i	.	.
CS(=O)(=O)N1CCC(C(=O)Nc2ccc(F)c(Cl)c2)CC1	i	i	i	i	-0.52	-8.4*	0	0
O=C1C=C(N2CCCCCC2)C2(CCCCC2)O1	i	i	i	i	0.71	-8.4*	66*	0
Cc1csc(NC(=O)c2sc3nc(-c4cccs4)ccc3c2N)n1	i	i	93*	i	-0.51	-8.9*	88*	83*
O=P(OC1CCCCC1)(OC1CCCCC1)C(O)c1cccnc1 (stereo unspecified)	i	i	i	i	-0.44	i	.	.
CCOC(=O)C1=C(C)N(c2ccc(C)cc2)C(=O)/C1=C\c1ccc(O)c(OC)c1	i	i	i	i	-0.36	i	.	.
O=C(Nc1nccs1)c1ccc(Br)s1	i	i	i	i	0.03	i	.	.
CCSc1ccc2c(c1)N(CCCN1CCN(C)CC1)c1ccccc1S2	.	i	i	i	.	.	.	.
CN(C)Cc1ccccc1CCc1ccccc1	i	i	i	i	-0.26	-8.3*	78*	42*
Cc1ccc(C)c(S(=O)(=O)N2CCCCC2CCNC(=O)C(=O)NCc2ccccn2)c1 (stereo unspecified)	i	i	i	i	0.3	i	.	.
Cc1ccc(C)c(N2CCN(C(=O)c3cc4c(C)nc5ccccc5c4o3)CC2)c1	i	i	i	i	-1	-8.5*	89*	68*
CCN(CC)CCNC(=O)c1cc2c(=O)n(CC)c3ccccc3c2s1	i	i	i	i	-0.73	-8.4*	54*	84*
CCn1cc(CNC(=O)C2CCC(=O)N(Cc3ccccc3F)C2)cn1 (stereo unspecified)	i	i	i	i	0.65	i	.	.
CCOc1ccc2c(c1)sc(N)[n+]2Cc1cc(C)cc2cccnc12	i	i	i	i	-4.3*	-11*	90*	46*
CC1CCN(c2c(NCC3CCC(C(=O)NCc4ccc(F)cc4)CC3)c(=O)c2=O)CC1 (stereo unspecified)	i	i	i	i	1.5	i	.	.
CCOC(=O)C1=C(CS(=O)(=O)c2ccc(C)cc2)NC(=O)NC1c1ccc(O)c(OC)c1 (stereo unspecified)	i	i	i	i	-1.8	i	.	.
Oc1[nH]c2ccc(Br)cc2c1N=Nc1ccc(C(F)(F)F)cn1	i	i	i	i	1.1	i	.	.
N#CCC(=O)N/N=C/c1c(-c2ccccc2)n(-c2ccccc2)c2ccccc12	i	i	i	i	-0.12	-12*	86*	50*
Cc1cc(=O)[nH]c(SCC(=O)c2ccc(C)c(C)c2)n1	i	i	i	i	0.18	i	.	.
CCOc1ccc(NS(=O)(=O)c2ccc(C(=O)N3CCCC3)cc2)cc1	i	i	i	i	0.02	i	.	.
COc1ccc(C(C)C)cc1S(=O)(=O)n1ccnc1C	i	i	i	i	-0.27	i	.	.
COc1ccc(CCNC(=O)c2cnc3ccccc3n2)cc1	i	i	i	i	-2.3	i	.	.
